Values belong to the compound of their own block, whether it stands above or below them.
Key:
[1] = system: Megacyllene caryae adults; details: adult M. caryae, field; ref Mitchell, 2012; cited from earlier work
[2] = system: McOr5; assay: McOr5 co-expressed with Orco; type: cell-based, Megacyllene caryae; details: McOr5, odorant at 30 µM applied 20 s
Outline: (§1)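 Defolliculated Xenopus laevis oocytes (collagenase B, 2 h, room temperature) were co-injected with receptor and Orco (McOr1) cRNA and incubated 3–7 d. Two-electrode voltage clamp was run at −70 mV with 3 M KCl electrodes (0.2–2.0 MΩ) in ND96. Pheromone components and isomers, diluted in ND96, were applied at 30 µM for 20 s at 1.6 ml/min. Currents were filtered at 20 Hz and sampled at 100 Hz.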

[3] = system: AmOr11; details: AmOr11, Xenopus assay; ref Wanner et al., 2007; cited from earlier work
[4] = system: McOr20; assay: McOr20 co-expressed with Orco; type: cell-based, Megacyllene caryae; details: for Current response of receptor in separate screen: McOr20, odorant at 100 µM, data not shown; for Current response of receptor in screen: McOr20, odorant at 30 µM applied 20 s
[5] = system: McOr3; assay: McOr3 co-expressed with Orco; type: cell-based, Megacyllene caryae; details: McOr3, odorant at 30 µM applied 20 s
Outline: as §1

[6] = system: BmOr3; details: ref Nakagawa et al., 2005; cited from earlier work
[7] = system: BmOr 1; details: ref Nakagawa et al., 2005; cited from earlier work

Current response of receptor in screen [4]: sensitive
Structure (SMILES): CCC[C@@H](O)[C@H](C)O [(2S,3R)-2,3-hexanediol]

Current response of receptor in separate screen [4]: responded
Structure (SMILES): CCC[C@H](O)[C@H](C)O [(2S,3S)-2,3-hexanediol]

Current response of receptor in screen [4]: sensitive
Structure (SMILES): CCC[C@@H](O)C(C)=O [(R)-3-hydroxyhexan-2-one]

More lines, now with the values behind:

Structure (SMILES): CC(C)=CCCC(C)=CC=O (mixture of isomers) [Citral, citral]
Attraction of beetles [1]: attracts males and females in similar numbers

Structure (SMILES): OCCc1ccccc1 [2-phenylethanol]
Current response of receptor in screen [2]: sensitive

Structure (SMILES): CC(=O)CCCCCC=CC(=O)O [9-oxo-2-decenoic acid]
EC50 [3]: 280 nM

Structure (SMILES): CCC[C@H](O)[C@@H](C)O [(2R,3S)-2,3-hexanediol]
Current response of receptor in separate screen [4]: responded

Structure (SMILES): CC[C@H](C)CO [(S)-methylbutan-1-ol, (S)-2-methylbutan-1-ol]
Current response of receptor in screen [5]: responded with high sensitivity

Structure (SMILES): CCC/C=C\C=C\CCCCCCCCC=O [bombykal]
EC50 [6]: 260 nM

Structure (SMILES): CCC/C=C\C=C\CCCCCCCCCO [bombykol]
EC50 [7]: 1500 nM

Reference: article PMC3361640 (Insect Biochemistry and Molecular Biology, 2012)
